Experimental data published in ChEMBL document CHEMBL4765307, “Design, synthesis and biological activity of novel 2,3,4,5-tetra-substituted thiophene derivatives as PI3Kα inhibitors with potent antitumor activity” (Eur J Med Chem, 2020).

What was measured:
NCI-H1975 = experiment: Antiproliferative activity against human NCI-H1975 cells harboring PIK3CA mutation assessed as reduction in cell viability after 3 days by CellTiter-Glo luminescence assay; type: functional, cell-based; settings: NCI-H1975, 72 h
Method in brief: (§1)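 ATCC lines, 10% FBS: T47D, H1975, H460 in RPMI1640; U87MG in DMEM; A549 in F12K. Seeded 3×10^3 per well the day before, exposed to 3-fold serial dilutions or DMSO for 3 days at 37 °C, 5% CO2; CellTiter-Glo luminescence.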

NCI-H460 = experiment: Antiproliferative activity against human NCI-H460 cells harboring PIK3CA mutation assessed as reduction in cell viability after 3 days by CellTiter-Glo luminescence assay; type: functional, cell-based; settings: NCI-H460, 72 h; method in brief: as §1
A549 = experiment: Antiproliferative activity against human A549 cells assessed as reduction in cell viability after 3 days by CellTiter-Glo luminescence assay; type: functional, cell-based; settings: A549, 72 h; method in brief: as §1
[1] = Efflux ratio of permeability from basolateral to apical over apical to basolateral side in human Caco2 cells at 2 uM incubated for 2 hrs by LC-MS/MS analysis; type: ADME, cell-based; settings: Caco-2
Method in brief: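 Caco-2 monolayers grown 21–28 days; compound 2 µM both directions in duplicate, DMSO <1%; 2 h at 37 °C, 5% CO2 without shaking. Donor and receiver levels by LC/MS/MS; integrity by lucifer yellow. Papp = (dCr/dt)×Vr/(A×C0); efflux ratio = Papp(B-A)/Papp(A-B).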

CYP1A2 = target: T1, CYP1A2 (Homo sapiens, UniProt P05177); experiment: Inhibition of CYP1A2 in human liver microsomes using phenacetin as substrate at 10 uM preincubated for 10 mins followed by incubation with NADPH for 10 mins by LC- MS/MS analysis; type: ADME; settings: probe phenacetin, time 20 min
T1 sequence (P05177 whole entry): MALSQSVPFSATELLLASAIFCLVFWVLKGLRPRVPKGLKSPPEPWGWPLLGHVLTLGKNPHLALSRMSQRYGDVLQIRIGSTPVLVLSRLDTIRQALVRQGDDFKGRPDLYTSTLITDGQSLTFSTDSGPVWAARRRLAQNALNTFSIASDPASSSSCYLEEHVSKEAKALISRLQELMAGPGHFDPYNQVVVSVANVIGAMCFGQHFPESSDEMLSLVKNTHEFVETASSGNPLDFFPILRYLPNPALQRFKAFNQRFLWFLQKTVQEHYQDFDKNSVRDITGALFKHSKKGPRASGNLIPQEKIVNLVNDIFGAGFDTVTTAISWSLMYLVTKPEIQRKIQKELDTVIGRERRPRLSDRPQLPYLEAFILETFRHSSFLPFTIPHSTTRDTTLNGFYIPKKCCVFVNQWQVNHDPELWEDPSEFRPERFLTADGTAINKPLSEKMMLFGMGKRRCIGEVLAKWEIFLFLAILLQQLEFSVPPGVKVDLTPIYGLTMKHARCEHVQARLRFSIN
Method in brief: (§2)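 Human liver microsomes 0.25 mg/mL with probe substrate (CYP1A2 10 µM phenacetin; CYP2D6 5 µM dextromethorphan; CYP3A4 2 µM midazolam), test compound 10 µM; 10 min preincubation at 37 °C, NADPH added (final 10 mM), 10 min at 37 °C; stopped with cold acetonitrile containing internal standards; LC-MS/MS.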

CYP2D6 = CYP2D6 (Homo sapiens, UniProt P10635); experiment: Inhibition of CYP2D6 in human liver microsomes using dextromethorphan as substrate at 10 uM preincubated for 10 mins followed by incubation with NADPH for 10 mins by LC- MS/MS analysis; type: ADME; settings: probe dextromethorphan, time 20 min; method in brief: as §2
CYP3A4 = CYP3A4 (Homo sapiens, UniProt P08684); experiment: Inhibition of CYP3A4 in human liver microsomes using midazolam as substrate at 10 uM preincubated for 10 mins followed by incubation with NADPH for 10 mins by LC- MS/MS analysis; type: ADME; settings: probe midazolam, time 20 min; method in brief: as §2
[2] = Half life in Sprague-Dawley rat at 5 mg/kg, iv measured after 24 hrs by LC-MS/MS analysis; type: ADME, organism-based; settings: in vivo
Method in brief: (§3)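 Male SD rats (n=6), single 5 mg/kg intravenous dose; heparinised blood at 0.083–24 h, centrifuged at 4 °C; plasma quantified by LC–MS/MS; noncompartmental parameters.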

[3] = Volume of distribution in Sprague-Dawley rat at 5 mg/kg, iv measured after 24 hrs by LC-MS/MS analysis; type: ADME, organism-based; settings: in vivo; method in brief: as §3
[4] = AUC (0 to infinity) in Sprague-Dawley rat at 5 mg/kg, iv measured after 24 hrs by LC-MS/MS analysis; type: ADME, organism-based; set-up: route intravenous, dose 5 mg/kg, time 24 hrs; settings: in vivo; method in brief: as §3
[5] = target: Phosphatidylinositol 4,5-bisphosphate 3-kinase catalytic subunit alpha isoform (Homo sapiens) (UniProt P42336); experiment: Inhibition of PI3Kalpha in human T47D cells assessed as inhibition of insulin-stimulated Akt phosphorylation at Ser473 residue at 3 uM preincubated for 2 hrs followed by incubation with insulin for 2 hrs by western blot analysis relative to control; type: cell-based; settings: time 4.0 hrs
Method in brief: (§4)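 T47D cells given compound at 37 °C for 2 h, then stimulated with 1 µg/mL insulin for 2 h; lysed in RIPA with protease/phosphatase inhibitors and 1 mM PMSF; BCA-normalised SDS-PAGE, PVDF blot probed overnight at 4 °C for total Akt and pAkt Ser473, infrared secondary detection.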

[6] = target: Phosphatidylinositol 4,5-bisphosphate 3-kinase catalytic subunit alpha isoform (Homo sapiens) (UniProt P42336); experiment: Inhibition of PI3Kalpha in human T47D cells assessed as inhibition of insulin-stimulated Akt phosphorylation at Ser473 residue at 0.1 uM preincubated for 2 hrs followed by incubation with insulin for 2 hrs by western blot analysis relative to control; type: cell-based; settings: time 4.0 hrs; method in brief: as §4
[7] = target: Phosphatidylinositol 4,5-bisphosphate 3-kinase catalytic subunit alpha isoform (Homo sapiens) (UniProt P42336); experiment: Inhibition of PI3Kalpha in human T47D cells assessed as inhibition of insulin-stimulated Akt phosphorylation at Ser473 residue preincubated for 2 hrs followed by incubation with insulin for 2 hrs by western blot analysis relative to control; type: cell-based; settings: dose 0.1-3 µM, time 4.0 hrs; method in brief: as §4

Phosphatidylinositol 4,5-bisphosphate 3-kinase catalytic subunit alpha isoform (Homo sapiens), sequence (P42336 whole entry, canonical isoform): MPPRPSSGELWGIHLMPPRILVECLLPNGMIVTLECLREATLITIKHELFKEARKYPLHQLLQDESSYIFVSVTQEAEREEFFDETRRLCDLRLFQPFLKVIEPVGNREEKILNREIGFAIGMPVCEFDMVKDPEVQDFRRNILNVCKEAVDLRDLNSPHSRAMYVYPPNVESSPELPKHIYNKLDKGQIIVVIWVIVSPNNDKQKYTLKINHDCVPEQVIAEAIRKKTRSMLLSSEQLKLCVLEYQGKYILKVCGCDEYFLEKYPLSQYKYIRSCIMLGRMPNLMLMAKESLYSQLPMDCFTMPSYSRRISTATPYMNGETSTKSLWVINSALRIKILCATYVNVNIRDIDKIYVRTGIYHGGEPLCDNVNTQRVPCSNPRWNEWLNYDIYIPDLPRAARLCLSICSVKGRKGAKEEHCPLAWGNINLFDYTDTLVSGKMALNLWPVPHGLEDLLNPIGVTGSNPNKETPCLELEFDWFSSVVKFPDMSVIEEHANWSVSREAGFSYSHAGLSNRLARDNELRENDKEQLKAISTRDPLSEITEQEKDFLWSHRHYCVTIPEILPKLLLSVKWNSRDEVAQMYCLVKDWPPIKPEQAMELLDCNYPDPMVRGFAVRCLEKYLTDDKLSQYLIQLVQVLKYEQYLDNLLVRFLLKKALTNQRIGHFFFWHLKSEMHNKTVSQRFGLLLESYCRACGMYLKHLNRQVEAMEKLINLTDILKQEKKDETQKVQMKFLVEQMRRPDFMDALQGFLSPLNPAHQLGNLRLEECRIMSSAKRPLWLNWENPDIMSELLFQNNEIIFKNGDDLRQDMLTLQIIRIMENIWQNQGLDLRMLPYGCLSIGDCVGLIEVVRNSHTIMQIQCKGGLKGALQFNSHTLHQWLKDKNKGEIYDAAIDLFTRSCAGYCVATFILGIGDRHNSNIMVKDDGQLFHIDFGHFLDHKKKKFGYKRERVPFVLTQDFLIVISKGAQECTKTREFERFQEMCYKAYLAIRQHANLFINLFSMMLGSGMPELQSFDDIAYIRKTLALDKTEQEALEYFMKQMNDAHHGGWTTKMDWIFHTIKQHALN
CYP2D6, sequence (P10635 whole entry): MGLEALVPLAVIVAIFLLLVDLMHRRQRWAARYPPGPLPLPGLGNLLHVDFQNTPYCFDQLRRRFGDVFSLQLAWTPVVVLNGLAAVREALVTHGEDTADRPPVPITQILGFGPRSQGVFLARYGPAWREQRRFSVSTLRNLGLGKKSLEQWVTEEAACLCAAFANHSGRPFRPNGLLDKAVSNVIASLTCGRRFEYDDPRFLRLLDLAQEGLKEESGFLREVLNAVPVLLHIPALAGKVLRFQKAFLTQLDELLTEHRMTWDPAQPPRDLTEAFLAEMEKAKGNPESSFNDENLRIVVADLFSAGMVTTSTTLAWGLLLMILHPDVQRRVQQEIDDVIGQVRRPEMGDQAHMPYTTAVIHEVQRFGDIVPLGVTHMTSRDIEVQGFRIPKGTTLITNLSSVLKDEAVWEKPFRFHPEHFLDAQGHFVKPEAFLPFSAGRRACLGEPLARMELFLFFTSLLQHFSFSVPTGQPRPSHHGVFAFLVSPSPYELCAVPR
CYP3A4, sequence (P08684 whole entry): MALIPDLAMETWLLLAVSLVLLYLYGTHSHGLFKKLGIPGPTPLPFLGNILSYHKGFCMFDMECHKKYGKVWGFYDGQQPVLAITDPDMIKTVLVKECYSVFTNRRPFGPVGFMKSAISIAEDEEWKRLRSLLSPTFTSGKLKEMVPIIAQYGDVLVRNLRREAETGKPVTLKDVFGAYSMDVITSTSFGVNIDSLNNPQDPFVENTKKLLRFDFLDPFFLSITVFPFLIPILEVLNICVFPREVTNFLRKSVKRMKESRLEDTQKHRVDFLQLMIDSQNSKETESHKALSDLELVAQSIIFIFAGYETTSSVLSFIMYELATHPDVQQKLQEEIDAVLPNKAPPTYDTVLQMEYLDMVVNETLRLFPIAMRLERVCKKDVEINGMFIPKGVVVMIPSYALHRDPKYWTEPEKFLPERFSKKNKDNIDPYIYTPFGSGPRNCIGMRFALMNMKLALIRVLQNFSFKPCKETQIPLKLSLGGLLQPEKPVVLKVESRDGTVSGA

IC50 (NCI-H1975): 1060 nM
IC50 (NCI-H460): 200 nM
IC50 (A549): 3840 nM
efflux ratio at 2 h, 2 µM [1]: 1.08
inhibition at 10 min, 10 µM (CYP1A2): 27.8%
inhibition at 10 min, 10 µM (CYP2D6): 28%
inhibition at 10 min, 10 µM (CYP3A4): 1.5%
half-life [2]: 1.98 h
Vd [3]: 8.6 L/kg
AUC(0-inf) [4]: 1620 ng·h/mL
inhibition [5]: 90%
inhibition [6]: 58%
inhibition [7]: Dose-dependent effect
Compound: N#Cc1c(N2CCOCC2)sc(-c2nc[nH]n2)c1-c1ccc(NC(=O)Nc2ccccc2Cl)cc1
